# LYP act = increases human PTPN22 phosphatase activity | Q9Y2R2 | recombinant LYP, DiFMUP fluorescence; 0 = plate median, 100 = signal doubled | 0.11% of 96,000 active | activation, % at 2 µM;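 active means activation at 2 µM above a set limit, the mean plus 5 SD, cut at about 37% in these data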
# Rev-RRE block = HIV Rev-RRE protein-RNA interaction inhibition. 0.79% of 97,000 active. Rev peptide-RRE RNA binding, FRET. P05866. inhibition, % at 8 µM;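 active means inhibition above the screen-wide mean plus 3 SD, cut at about 35% in these data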
# Target sequence (P05866 whole entry, looked up): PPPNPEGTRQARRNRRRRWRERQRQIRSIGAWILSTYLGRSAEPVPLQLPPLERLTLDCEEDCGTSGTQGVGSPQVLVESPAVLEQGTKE
#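 System: Cy5-labelled duplex RRE RNA binding fluorescein-labelled HIV Rev peptide; Signal: fluorescein-to-Cy5 FRET, 480 nm excitation; Also added: labelled Rev peptide; Compound: one concentration, 8 µM nominal; Buffer or medium: HEPES pH 7.5 salt buffer with EDTA; Read-out: % inhibition of FRET ratio versus controls; Schedule: 5 min preincubation and 15 min binding, 25 °C.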
# LYP inh 2 = inhibitors of human LYP (PTPN22) phosphatase | AID 640 | recombinant LYP catalytic domain, DiFMUP fluorescence | inhibition, % at 2 µM | 0.21% of 96,000 active | Q9Y2R2;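 active means inhibition at 2 µM at or above a set limit, the screen mean plus 3 SD, cut at about 24% in these data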
# EphB4 antag = EphB4-ephrin-B2 interaction antagonism; EphB4 LBD / TNYL-RAW-Alexa532 peptide, fluorescence polarization; inhibition, % at 7 µM; P54760; 0.15% of 97,000 active;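 active means inhibition above the screen-wide mean inhibition plus 3 SD, cut at about 15% in these data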
# Hits are given with their value; i = inactive; nt = not tested or not shown; [ ] = another dose, or the depositor's remark. This is a sample that favours compounds with a hit; in the whole collection about 1.3% have one here.
SMILES,LYP act,Rev-RRE block,LYP inh 2,EphB4 antag
CC(C)OCCCn1c(=NC(=O)c2ccncc2)c(C#N)cc2c(=O)n3ccccc3nc21,i,i,i,i
CS(=O)(=O)N1Cc2ccccc2CC1C(=O)Nc1ccccc1C(N)=O (centres undefined),i,i,i,i
COc1[nH]c(/N=C/c2ccccc2)c(C#N)c1C#N,i,38,i,i
CC(OC(=O)c1ccco1)C(=O)NC1CCCCC1 (centres undefined),i,i,28.2,i
O=C(c1ccco1)[C@@H]1[C@@H]2C(=O)N(c3ccc(F)cc3)C(=O)[C@@H]2C2c3ccccc3C=CN21 (some centres undefined),i,41.5,i,i
Cc1ccccc1C1C(C#N)=C2N=C(N)c3c(sc4c3CCCCC4)N2C2=C1C(=O)CCC2 (centres undefined),i,66.3,i,i
COc1ccc2oc(=O)c(-c3nnc(NCc4ccco4)s3)cc2c1,i,43,i,i
O=c1c2ccccc2nc(-c2ccoc2)n1CCc1ccccc1,i,i,i,16.0
O=C(CNS(=O)(=O)c1ccc(Br)s1)NCC1COc2ccccc2O1 (centres undefined),i,i,i,i
CCOC(=O)C1=C(c2ccccc2)N2CCS(=O)(=O)N=C2S1,i,i,i,16.1
CCCNc1c(F)c(F)c2c(C)c3ccccc3nc2c1F,i,121[fluorescence artefact?],i,i
CC(C)C(OC(=O)c1ccco1)C(=O)NC1CCCCC1 (centres undefined),i,i,i,i
Cc1cccc(N/C=C/c2onc(C)c2[N+](=O)[O-])c1,i,95.1[fluorescence artefact?],i,i
O=c1c2ccccc2nc(-c2ccco2)n1Cc1ccccc1,i,i,i,i
Cc1c(CCOC(=O)C2C3CC4CC(C3)CC2C4)sc[n+]1CC(=O)c1ccc(Br)cc1 (centres undefined),i,i,33.4,i
Cc1ccc(C(C(=O)NC2CCCCC2)N(Cc2ccco2)C(=O)Cn2cnc3ccccc32)cc1 (centres undefined),i,i,i,i
CCOc1cc(NC(=O)CC(C)C)c(OCC)cc1NC(=O)CCn1nnc2ccccc21,i,i,i,i
CCOC(=O)/C(C#N)=C\c1ccc(N2CCN(C)CC2)cc1,i,i,i,i
COC(=O)c1cc(CSc2nnc(NC3CCCCC3)s2)oc1C,i,i,i,i
N#Cc1c(NC(=O)CSc2nnc(-c3ccncc3)n2CC2CCCO2)sc2c1CCCC2 (centres undefined),i,i,i,i
CN(C)S(=O)(=O)NCc1ccc2c(c1)OCO2,i,i,i,i
O=[N+]([O-])c1ccc(N2CCN(S(=O)(=O)c3ccccc3)CC2)cc1NCc1cccnc1,i,i,i,i
O=[N+]([O-])c1ccc(N/N=C/c2cn(-c3ccccc3)nc2-c2ccccc2)cc1,i,63.7,i,i
CCCCCCCCC/C(=N\O)c1ccccn1,i,i,28.3,i
CN(c1ccc(Cl)cc1)c1cc(=O)n(C)c2ccccc12,i,i,i,120[fluorescence artefact?]
SMILES,LYP act,Rev-RRE block,LYP inh 2,EphB4 antag
COc1ccc(NS(=O)(=O)c2cc([N+](=O)[O-])ccc2N/N=C\c2c(C)[nH]c3ccccc23)cc1,i,44.2,i,i
c1ccc(-c2nnc(CN3CCCc4ccccc43)o2)cc1,i,84[fluorescence artefact?],i,i
O=S1(=O)c2cccc3cccc(c23)N1Cc1nnc(-c2ccccc2Br)o1,i,i,i,16.2
CCOC(=O)C1CSC(CC(=O)Nc2ccc(Cl)cc2)C(=O)N1 (centres undefined),i,i,i,i
CCOC(=O)c1c(NC(=O)COC(=O)Cn2c(C(F)(F)F)nc3ccccc32)sc(C)c1C,i,i,i,i
Cc1ccc(C2NC(=O)c3c(sc4c3CCN(C)C4)N2)s1 (centres undefined),i,75,i,i
Nc1nnc(CCC2CCCCC2)s1,i,i,i,i
Nc1c(N2CCCC2)cc(Cl)c2nonc12,i,40.5,i,i
O=C(c1ccc2c(c1)OCO2)N(c1ccccc1)C1C=CS(=O)(=O)C1 (centres undefined),i,i,i,i
CCn1c(SCC(=O)Nc2sc3c(c2C#N)CCCC3)nnc1-c1ccncc1,i,i,i,17.3
O=P(OC1CCCCC1)(OC1CCCCC1)C(O)c1ccccc1 (centres undefined),i,i,i,i
Cc1ccc(-n2ncc3c(=O)n(CC(=O)N4CCCCCC4)cnc32)cc1,i,i,i,15.9
O=C1CC(/C=C/c2ccco2)=Nc2ccccc2N1,i,41,i,i

# Assay outcomes: PubChem, several laboratories
